Measurements gathered from unrelated publications.
Each line is one published result; the experiments were not run side by side.
FGFR1: Fibroblast growth factor receptor 1 (FGFR1, Homo sapiens, UniProt P11362)
FGFR1 V561M: Fibroblast growth factor receptor 1 (FGFR1, Homo sapiens, UniProt P11362, V561M)

COc1cc2ncnc(Nc3ccc(Oc4ccccc4)cc3C)c2cc1OC  inhibition (FGFR1; enzyme activity; inhibitor; 1 µM): 5%
Cc1ccc(C(=O)Nc2ccc(CN3CCN(C)CC3)c(C(F)(F)F)c2)cc1C#Cc1cnc2cccnn12  remaining signal (FGFR1; cell-free assay; 23.5 nM): 4.8%
CNCc1ccccc1-c1csc([C@H](C)Nc2nc(C)nc3cc(OC)c(OC)cc23)c1  remaining binding (FGFR1; cell-free assay; competition with immobilised ligand; 1 µM): 100%
Cc1ccc(C(=O)NCc2ccsc2)cc1C#Cc1cn(C(C)C)c2ncnc(N)c12  activity vs control (FGFR1; enzyme activity; inhibitor; 1 µM): 33%
C=CC(=O)Nc1cc(Nc2nccc(Nc3cc(Cl)c(F)cc3C(C)(C)O)n2)c(OC)cc1N1CC[C@@H](N(C)C)C1  inhibition (FGFR1; enzyme activity; inhibitor; 1 µM): 3%
CC/C(=N\NC(=O)NCc1cccc(O)c1)c1ccc(O)c(C)c1O  inhibition (FGFR1; enzyme activity; inhibitor; 0.1 µM): 6.1%
CCC(=O)N[C@@H]1CC[C@H](C(=O)N(C)c2ccc(-c3nc4ccccc4o3)cc2)C1  remaining binding (FGFR1; cell-free assay; competition with immobilised ligand; 1 µM): 87%
Cc1ccc(NC(=O)c2ccc(C)c(C(F)(F)F)c2)cc1C#Cc1nn(C2CCC(O)CC2)c2ncnc(N)c12 (stereo not shown)  remaining signal (FGFR1 V561M; cell-free assay; 10 µM): 40%
C/C=C/C(=O)NCc1ccc(-n2nc3c(=O)[nH]nc(N)c3c2-c2oc3ccc(C)cc3c2C)cc1  inhibition (FGFR1; enzyme activity; inhibitor; ELISA; 10 nM): 11.1%
CCOC(=O)c1c(C)[nH]c(/C=C2\C(=O)Nc3ccccc32)c1C  remaining signal (FGFR1; cell-free assay; 0.5 µM): 78.6%
O=S(=O)(NC1CCC(c2cc(F)ccc2F)(S(=O)(=O)c2ccc(Cl)cc2)CC1)C(F)(F)F (stereo not shown)  remaining binding (FGFR1; cell-free assay; competition with immobilised ligand; 1 µM): 100%
C[C@@H]1CCN(C(=O)CC#N)C[C@@H]1N(C)c1ncnc2[nH]ccc12  remaining signal (FGFR1; cell-free assay; 0.5 µM): 101%
CCC(=N\O)/C(C)=C/c1ccc(F)cc1  remaining binding (FGFR1; cell-free assay; competition with immobilised ligand; 1 µM): 100%
CNC(=O)c1cc(Oc2ccc(NC(=O)Nc3ccc(Cl)c(C(F)(F)F)c3)cc2)ccn1  inhibition (FGFR1 V561M; cell-free assay; 10 µM): 84%
O=C1NC(=O)c2cc(Nc3ccc(F)cc3)c(Nc3ccc(F)cc3)cc21  remaining signal (FGFR1; cell-free assay; 0.5 µM): 92.1%
CN(c1ccnc(CNc2nc(Nc3ccc4c(c3)CC(=O)N4)ncc2C(F)(F)F)n1)S(C)(=O)=O  remaining binding (FGFR1; cell-free assay; competition with immobilised ligand; 1 µM): 82%
Cc1cc(NC(=O)c2cccc3cc(-c4cccc5[nH]nc(N)c45)ccc23)ccc1F  activity vs control (FGFR1; enzyme activity; inhibitor; 0.1 µM): 95%
CC(C)(O)c1cncc(-c2nc3ccc(F)cc3n2C2CC2)c1  remaining binding (FGFR1; cell-free assay; competition with immobilised ligand; 1 µM): 100%
Oc1cccc(-c2nc(N3CCOCC3)c3oc4ncccc4c3n2)c1  remaining signal (FGFR1; cell-free assay; 0.5 µM): 91.7%
